# This sample holds only a part of the variants without activity.
# B1: tRNA (parent)
# chain: GUUCCGUUGGCGUAAUGGUAACGCGUCUCCCUCCUAAGGAGAAGACUGCGGGUUCGAGUCCCGUACGGAACG
# Variants of: B1
# Test: yeast fitness relative to wild type (ratio to wild type); higher = fitter; tRNA-Arg(CCU), competitive growth, 37 C, YPD
# Method in brief: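 For this measurement, the tRNA-Arg(CCU) gene was varied by chemical synthesis at a 3% per-site mutation rate across 69 sites, and each variant was placed at the native genomic locus in Saccharomyces cerevisiae. The pooled strains went through a 24-hour competition in YPD at 37°C in six parallel replicates, with amplicons from start and end populations read by 100-nucleotide paired-end sequencing. Darwinian fitness relative to wild type followed from the change in each genotype's frequency. Genotypes needed ≥ 100 starting reads, and estimates < 0.5 were set to 0.5.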
row,Variant,yeast fitness
1,GGUCCGUUGGCGUAAUGGUAACGCGUCUCCCUCUUCAGGAGAAGACUGCGGGUUCGAGUCACGUACGGAACG [U2G C34U A36C C61A],≤ 0.5
2,GGUCCGUUGGCGUAAUGGUAACGCGUCUCCCUCCUAAGGAGAAGAAUGCGGGUUCGAGUCCCGUACGGAACG [U2G C46A],0.808
3,GGUCCGUUGGCGUAAUGGUAACGCGUCUCCCUCCUAAGGAGAAGACUGCGGGUUUGAGUCGCGUGCGAAACG [U2G C55U C61G A65G G68A],≤ 0.5
4,GGUCCGUUGGCGUAAUGGUAACGCGUCUCCCUCCUAAGGAGAAGACUGCGGGUUCGAGUGCCGUACGGUACG [U2G C60G A69U],≤ 0.5
5,GGUCCGUUGGCGUAAUGGUAACGCGUCUCCCUCGUAAGGAGAAGAUUCCGGGUGCGAGUCCCGUACGGAACG [U2G C34G C46U G48C U54G],0.709
6,GGUCCGUUGGCGUAAUGGUAACGCGUCUCCCUUCUUAGGAGACGACUGCGGGUUCGAGUCCCGUACGGCACG [U2G C33U A36U A43C A69C],0.767
7,GGUCCGUUGGCGUAAUGGUAACGCGUCUCCCUACUAAGCAGAAGACUGCGGGUUCGAGUCCCGUACGGUACG [U2G C33A G39C A69U],≤ 0.5
8,GGUCCGUUGGCGUAAUGGUAACGCGUCUCCCUCCUAAGGAGAAGACUGCGGGUUAGAGUGCGGUACGGAACG [U2G C55A C60G C62G],≤ 0.5
9,GGUCCGUUGGCGUAAUGGUAACGCGUCUCCCUCCUAAGGAGAAGAGUGCGGGUUCGAGUCCCGUUCGGAACG [U2G C46G A65U],0.623
10,GGUCCGUUGGCGUAAUGGUAACGCGUCUCCUUCCUAAGGAGAAGACUGCGGGAUCGAGUCCCGUACGGAACG [U2G C31U U53A],≤ 0.5
11,GGUCCGUUGGCGUAAUGGUAACGCGUCUCCUUCCUAAGGAGAAGACGGCGGGUUCGAGUCCCGUACGGAACG [U2G C31U U47G],≤ 0.5
12,GGUCCGUUGGCGUAAUGGUAACGCGUCUCCCUCCUAAGGAGAAGAGUGUGGGUUCGAGUCCCGUACGGAACG [U2G C46G C49U],0.669
13,GGUCCGUUGGCGUAAUGGUAACGCGUCUCCCUCCUAAGGAGAAGAAUGCGGGUUCGACUCCUGUACGGAACG [U2G C46A G58C C62U],≤ 0.5
14,GGUCCGUUGGCGUAAUGGUAACGCGUCUCCCUCCUAAGGAGAAGACUGCGGGUUUGAGUCCCGUACGGAACG [U2G C55U],0.667
15,GGUCCGUUGGCGUAAUGGUAACGCGUCUCCCUCCUAAGGAGAAGACUGCGGGUUCGAGUGCCGUACGGAACG [U2G C60G],0.592
16,GGUCCGUUGGCGUAAUGGUAACGCGUCUCCCUCCUAAGGAGAAGACUGCGGGUUCGAGUCUCGUACGGAACG [U2G C61U],0.88
17,GGUCCGUUGGCGUAAUGGUAACGCGUCUCCCUUCUUAGGAGACGACUGCGGGUUCGAGUCCCGUACGGAACG [U2G C33U A36U A43C],0.688
18,GGUCCGUUGGCGUAAUGGUAACGCGUCUCCCUUCUAAGGAGAAGACUGCGGGUUCGACUCCCGUACGGAACG [U2G C33U G58C],0.566
19,GGUCCGUUGGCGUAAUGGUAACGCGUCUCCCUCUUAAGGAGAAGACUGCGGGUUCGCGUCCCGUACGGAACG [U2G C34U A57C],≤ 0.5

row,Variant,yeast fitness
1,GGUCCGUUGGCGUAAUGGUAACGCGUCUCCCUCUUAAGGAGAAGACUGCGGGUUCGGGUCCCGUACGGAACG [U2G C34U A57G],≤ 0.5
2,GGUCCGUUGGCGUAAUGGUAACGCGUCUCCCUCUUAAGGGGAAGAAUGCGGGUUCGAGUCCCGUACGGAACG [U2G C34U A40G C46A],≤ 0.5
3,GGUCCGUUGGCGUAAUGGUAACGCGUCUCCCUCCUAAGGAGAAGACUGGCGGUUCGAGUCCCGUACGGACCG [U2G C49G G50C A70C],≤ 0.5
4,GGUCCGUUGGCGUAAUGGUAACGCGUCUCCCUUCUAAGGAGCAGACUGCGGGUUCGAGUCCCGUACGGAACG [U2G C33U A42C],0.681
5,GGUCCGUUGGCGUAAUGGUAACGCGUCUCCCUCCUAAGGAGAAGACUGUGCGUUAGAGUCCCGUACGGAACG [U2G C49U G51C C55A],≤ 0.5
6,GGUCCGUUGGCGUAAUGGUAACGCGUCUCCCUCGUAAGGAGAAGACUGGGGGUUCGAGUCUCGUACGGGACG [U2G C34G C49G C61U A69G],≤ 0.5
7,GGUCCGUUGGCGUAAUGGUAACGCGUCUCCCUCCUAAGGAGAAGACUGGCGGUUCGAGUCCCGUACGGAACG [U2G C49G G50C],0.536
8,GGUCCAUUGGCGUAAUGGUAACGCGUCUCCCUCCUAAGGAGAAGACUGCGGGUUCGGGUCCCGUACGGAACG [U2G G6A A57G],0.527
9,GGUCCGUUGGCGUAAUGGUAACGCGUCUCCCUACUAAGGAGAAGACUGCGGGUUCGAGUCCCGUACGGAACG [U2G C33A],0.632
10,GGUCCGUUGGCGUAAUGGUAACGCGUCUCCCUCCUAAGGAGAAGACUGCGGGUUCGAGUCCGGUACGGAUCG [U2G C62G A70U],0.822
11,GGUCCGUUGGCGUAAUGGUAACGCGUCUCCCUCGUAAGGAGAAGACUGCGGGUUCGAGUCCCGUACUGAACG [U2G C34G G67U],≤ 0.5
12,GGUCCGUUGGCGUAAUGGUAACGCGUCUCCCUCGUAAGGAGACGACUGCGGGUUCGAGUCCCGUACGGAACG [U2G C34G A43C],0.552
13,GGUCCAUUGGCGUAUUGGUAACGCGUCUCCCUCCUAAGGAGAAGACUGCGGGUUCGAGUCCGGUACGGAACG [U2G G6A A15U C62G],≤ 0.5
14,GGUCCGUUGGCGUAAUGGUAACGCGUCUCCCUUCUAAGGAGAAGACUGCGGAUUCGAGUCCCGUACGGAACG [U2G C33U G52A],≤ 0.5
15,GGUCCGUUGGCGUAAUGGUAACGCGUCUCCCUGCUAAGCAGAAGACUGCGGGUUUGAGUCCCGUACGGAACG [U2G C33G G39C C55U],0.523
16,GGUCCGUUGGCGUAAUGGUAACGCGUCUCCCUGCUAAGCAGAAGACUGCGGGUUCGAGUCCCGUCCGGAACG [U2G C33G G39C A65C],≤ 0.5
17,GGUCCGUUGGCGUAAUGGUAACGCGUCUCCCUCCUAAGGAGAAGACUGAGGGUUCGCGUCCCGUACGGAACG [U2G C49A A57C],≤ 0.5
18,GGUCCGUUGGCGUAAUGGUAACGCGUCUCCCUCCUAAGGAGAAGACUGUGGAUUCGAGUCCCGUACGCAACG [U2G C49U G52A G68C],≤ 0.5
19,GGUCCGUUGGCGUAAUGGUAACGCGUCUCCCUCGUAAGCACAAGACUGCGGGUUCGAGUCCCGUACCGACCG [U2G C34G G39C G41C G67C A70C],≤ 0.5

# — the RNAGym collection of RNA variant scans (doi:10.1126/science.aae0568)
